Screening results (PubChem)
PostGolgi ctrl = growth of the yeast control strain, post-Golgi counter-screen; 5% of 98,000 active; efflux-deficient yeast background strain, growth absorbance A615, 16 h; inhibition, % at 10 µM
Ecoli WT expand = blocks growth of wild type E. coli BW25113 | OD600 absorbance | growth inhibition, % at 100 µM | 0.15% of 98,000 active | AID 710;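 active = growth inhibition above about 50% at one test dose, limit read from the data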;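 also: growth measured after 20 h incubation at 37 °C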
HePTP inh = human HePTP phosphatase inhibition; P35236; recombinant HePTP phosphatase activity, OD absorbance; inhibition, % at 20 µM; 0.64% of 110,000 active; in the data active = inhibition above about 50%
Target sequence (P35236 whole entry, looked up): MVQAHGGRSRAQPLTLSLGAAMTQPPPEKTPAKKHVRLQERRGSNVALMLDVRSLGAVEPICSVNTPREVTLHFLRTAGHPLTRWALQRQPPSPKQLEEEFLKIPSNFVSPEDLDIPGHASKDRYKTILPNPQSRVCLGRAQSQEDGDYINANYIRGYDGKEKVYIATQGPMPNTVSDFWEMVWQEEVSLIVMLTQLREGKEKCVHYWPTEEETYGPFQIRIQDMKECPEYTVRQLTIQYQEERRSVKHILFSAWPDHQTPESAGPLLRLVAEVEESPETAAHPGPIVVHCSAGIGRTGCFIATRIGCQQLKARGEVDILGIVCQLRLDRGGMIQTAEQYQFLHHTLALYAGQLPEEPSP
PostGolgi yeast = growth inhibition of a yeast mutant, post-Golgi transport screen. inhibition, % at 10 µM. post-Golgi transport phenotypic cell assay. 0.9% of 98,000 active;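 also: yeast cells grown in 1536-well plates; yeast grown about 18 h at 30C before absorbance read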
PLAP activator = activates human placental alkaline phosphatase | purified PLAP enzyme, luminescent substrate read-out; hits give high values | activation fold at 20 µM | 1.2% of 96,000 active; in the data active = activation fold above about 2
tolC growth inh = E. coli tolC mutant growth inhibition. E. coli BW25113 tolC mutant growth, OD615. 2.2% of 65,000 active. growth inhibition, % at 10 µM (by protocol);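 active = growth inhibition at or above a cutoff equal to the mean over every tested compound plus 3 SD, cut at about 60% in these data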;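 also: growth measured after 20 h incubation at 37 °C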
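test system = E. coli BW25113 ΔtolC::kan bacteria | medium = LB with kanamycin 50 µg/mL | signal = OD at 615 nm | schedule = 37 °C, 20 h exposure | evaluation = % inhibition of E. coli growth | compound dosing = one dose of 10 µM final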
A number is an active result; i = inactive; nt = not tested or not shown. Rows were chosen to be rich in hits. Some 5.5% of all compounds tested hit in one or more screens of this group. Rule as the data show it, unless noted: active = inhibition above about 30%; inactive = the rest.

SMILES	PostGolgi ctrl	Ecoli WT expand	HePTP inh	PostGolgi yeast	PLAP activator	tolC growth inh
CCC(Oc1ccccc1)C(=O)Nc1ccc(-c2nnc(-c3ccco3)o2)cc1 (stereo unspecified)	i	i	i	i	i	66
CS(=O)(=O)N1CCN(c2ccccc2NC(=O)c2ccc(Br)o2)CC1	41.6	i	nt	i	i	nt
COc1ccc(-c2c3c(=O)n(C)c(=O)n(C)c3cn2C2CCCCC2)cc1	41	i	i	i	i	i
Oc1ccccc1Cn1c(-c2ccccc2O)nc2ccccc21	i	i	i	i	i	i
COc1ccc(NS(=O)(=O)c2ccc3oc4ccccc4c3c2)cn1	47.0	i	i	i	i	100.0
O=C(CCN1C(=O)c2cccc3cccc(c23)C1=O)NCc1ccc2c(c1)OCO2	nt	nt	i	nt	nt	nt
O=C(NCCO)c1cccc([N+](=O)[O-])c1	nt	nt	i	nt	nt	nt
Cc1ccc(Cn2ccc(NC(=O)c3cc(-c4ccccc4)on3)n2)cc1	i	i	i	i	i	i
Cc1ccc(C2=Nc3ccccc3Nc3c2cc([N+](=O)[O-])cc3[N+](=O)[O-])cc1	nt	nt	i	nt	nt	nt
COc1ccc(-c2cc(-c3ccc(F)cc3)nc(N3CCN(C)CC3)n2)cc1	32	i	i	i	nt	i
CCCCOc1ccc(S(=O)(=O)NCc2cccnc2)cc1	nt	nt	i	nt	nt	nt
CCCC(=O)N1CCN(S(=O)(=O)c2cc(Cl)ccc2OC)CC1	31.8	i	i	i	i	i
Cc1cc(=O)oc2c1ccc1oc(/C(=N/O)c3ccccc3)c(C)c12	35	i	i	i	i	63
O=C(N/N=C\c1cc(Br)cs1)C1COc2ccccc2O1 (stereo unspecified)	37	i	nt	i	i	nt
COc1cc(NC(=O)c2ccc3c(c2)C(=O)N(c2ccccc2OC)C3=O)c(C(=O)O)cc1OC	nt	nt	i	nt	nt	nt
CCOC(=O)c1ccccc1NC(=O)c1c(F)c(F)c(F)c(F)c1F	i	i	i	i	i	65
CCOc1cc(C(=O)N2CCN(C)CC2)cc(OCC)c1OCC	nt	nt	i	nt	nt	nt
CCOC(=O)c1ccccc1-n1c(C)cc(C2N=C(N)Nc3nc4ccccc4n32)c1C (stereo unspecified)	i	i	nt	i	2.5	nt
Cc1ccc2nc(-c3ccc(N)cc3)cc(-c3ccccc3)c2c1	nt	nt	i	nt	nt	nt
Cc1ccc(COc2ccc(Br)cc2/C=N/O)cc1	43.7	i	nt	i	i	nt
CCOC(=O)/C=C(\C)Sc1cc(=O)oc2ccccc12	33	i	i	i	nt	i
CC1=NN(c2ccc(C(=O)O)cc2)C(=O)/C1=C\c1ccc(-c2cccc(C(=O)O)c2)o1	nt	nt	100.6	nt	nt	nt
COc1ccc(OC)c(N2C(=O)C3C4C=CC(C4)C3C2=O)c1 (stereo unspecified)	nt	nt	i	nt	nt	nt
CCNCCNC(=O)c1c(O)c2ccccc2n(CC)c1=O	41	i	i	i	i	i
COc1ccc(C(=O)Nc2cc(C(F)(F)F)cc(C(F)(F)F)c2)cc1	nt	nt	104.0	nt	nt	nt
SMILES	PostGolgi ctrl	Ecoli WT expand	HePTP inh	PostGolgi yeast	PLAP activator	tolC growth inh
Cc1ccc(C)c(NS(=O)(=O)c2cc(C(=O)NCCSC3CCCCC3)ccc2C)c1	40.6	i	nt	i	i	nt
CCc1cc2c(C)cc(=O)oc2cc1OCC(C)=O	nt	nt	i	nt	nt	nt
CN1CC(c2ccccc2)C2(SC(=S)N(Cc3ccco3)C2=O)C12C(=O)Nc1ccccc12 (stereo unspecified)	i	i	nt	i	i	nt
O=c1c2nnn(Cc3ccccc3)c2ncn1-c1ccccc1	34	i	i	i	i	i
COc1ccc(/C=N/NC(N)=S)cc1OC(=O)c1cccc2ccccc12	65	i	nt	i	i	nt
O=C1c2ccccc2-c2onc3c(Cl)cc(Sc4ccccc4)c1c23	nt	nt	i	nt	nt	nt
N#Cc1ccccc1NC(=O)Nc1cccc(Cl)c1	i	i	i	i	i	i
COc1nc(NCCC2=CCCCC2)nc(OC)n1	i	i	i	i	i	i
CCOC(=O)c1cnc(SC)nc1Nc1cccc(F)c1	i	i	i	i	i	i
C(=N\N1CCN(c2ccccn2)CC1)/c1cccs1	nt	nt	i	nt	nt	nt
O=C(Cc1ccc(Cl)cc1)NNC(=O)c1cc(Cl)ccc1O	nt	nt	i	nt	nt	nt
CC1=CCC2C(=O)N(c3ccc4ccccc4n3)C(=O)C2C1 (stereo unspecified)	i	i	nt	i	i	i
Cc1ccc(C2CC(c3cccc(Br)c3)Nc3nnnn32)cc1 (stereo unspecified)	i	i	i	i	i	67
Cc1cccc(N=c2oc3cc(O)ccc3cc2C(N)=O)c1	i	i	i	i	i	97.5
O=C(c1cnn2c1NC(c1ccco1)CC2C(F)(F)F)N1CCN(Cc2ccccc2)CC1 (stereo unspecified)	nt	nt	i	nt	nt	nt
O=C(NC(=S)Nc1ccc([N+](=O)[O-])cc1O)C12CC3CC(CC(C3)C1)C2	nt	nt	i	nt	nt	nt
CCCC(=O)c1cc(F)c(N2CCN(C(=O)OCC)CC2)cc1C	i	i	i	i	i	i
COc1ccc(-c2[nH]ncc2/C=N\NS(=O)(=O)c2ccc(Cl)cc2)cc1	31	i	nt	i	i	nt
CCCCn1c(=O)[nH]c(=O)c2c1nc(-c1ccsc1)n2Cc1ccccc1	30.7	i	nt	i	i	nt
CCCn1c(=O)c(C(=O)Nc2nnc(C)s2)c(O)c2ccccc21	nt	nt	i	nt	nt	80
Cc1cc2ncn(/N=C/c3ccc([N+](=O)[O-])o3)c2cc1C	51.5	i	nt	i	i	nt
COc1ccc(-n2nc3ccc(NC(=O)/C=C\c4ccccc4)cc3n2)cc1	nt	nt	102	nt	nt	nt
CSc1ncc(Cl)c(C(=O)C(C#N)c2nc3c(C)cc(C)cc3c(=O)[nH]2)n1 (stereo unspecified)	i	i	i	i	nt	96
O=C1c2cc(Cl)c(Cl)cc2C(=O)N1c1cccc(O)c1	nt	nt	i	nt	nt	nt
O=C(Nc1ccc(Cl)cn1)c1ccc(OCc2ccccc2)cc1	nt	nt	i	nt	nt	nt
SMILES	PostGolgi ctrl	Ecoli WT expand	HePTP inh	PostGolgi yeast	PLAP activator	tolC growth inh
c1ccc(Nc2nc(N3CCOCC3)nc(N3CCOCC3)n2)cc1	32	i	i	i	i	i
Cc1ccc(CNC(=O)c2ccc(Cn3nc(C)c(Cl)c3C)o2)cc1	100	i	i	104	i	i
CCOc1ccccc1-c1nnc(SCC(=O)Nc2ccccc2)o1	43	i	i	i	i	i
O=C(NC1=NCCS1)C1Cc2ccccc2CN1C(=O)c1ccccc1 (stereo unspecified)	i	i	i	i	2.1	i
CCOC(=O)c1c(NC(=O)C2C3CCC(O3)C2C(=O)O)sc2c1CCC(CC)C2 (stereo unspecified)	nt	nt	103.0	nt	nt	nt
O=C(/C=C/c1ccc(Br)cc1)N1CCN(c2ccc([N+](=O)[O-])cc2)CC1	nt	nt	i	nt	nt	nt
O=C(N=Nc1c(O)[nH]c2ccc(Br)cc12)c1cccnc1	nt	nt	i	nt	nt	nt
